# Legend:
# Type in all cases: cell-based, human
# [1] = tested on: Phenion®FT skin tissues; assay: DNA adduct formation by TLC 32P-postlabelling assay
# [2] = tested on: Phenion®FT skin tissues; assay: cytotoxicity in the skin comet assay
# In short: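 Full-thickness tissues were cultured at the air–liquid interface (37°C, 5% CO₂). They were treated in triplicate with test compound ± APC in acetone (16 µl/cm²), either three times (48, 24 and 3 h) or once for 3 h. Afterwards, culture medium was kept at 4°C for adenylate kinase release. About 25% of each tissue was snap-frozen, homogenised in cold DPBS, heated (105°C, 5 min) and centrifuged; ATP was measured in the supernatant with a kit. Both measures were expressed relative to solvent control (100%).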
# [3] = tested on: Phenion®FT skin tissues; assay: 3D skin comet assay; conditions: for % tail DNA vs SC + APC: three treatments over 48 h in the presence of APC
# [4] = tested on: EpiDerm™ skin tissues; assay: reconstructed skin micronucleus
# [5] = tested on: EpiDerm™ skin tissues; assay: cytotoxicity in the RSMN assay
# In short: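 Skin tissues received test compound topically in 10 µl (16 µl/cm²) acetone, two or three times at 24 h intervals, in triplicate alongside solvent controls. Tissues were washed in DPBS, then DPBS-EDTA, and trypsinised (0.25% trypsin–0.02% EDTA, 15 min, 37°C) into single-cell suspensions. Viable cell count came from AO/DAPI staining with an automated counter, and % BN from AO staining over 500 cells/tissue. Both were expressed relative to solvent control; excessive cytotoxicity was a 55 ± 5 % reduction.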
# [6] = tested on: EpiDerm™ skin tissues; assay: skin comet assay in EpiDerm skin tissues; conditions: single 3 h treatment, doses ≥2 µg/cm^2, keratinocytes, data not shown
structure (smiles),measurement,setting,value
"ONc1ccc2c(c1)Cc1ccccc1-2 [N-OH-2-AF, N-hydroxy-2-aminofluorene]",level of DNA adducts compared with N-OH-2-AAF at the same dose,"[1]; single 3 h treatment, 1 µg/cm^2",not significantly different
same,"cytotoxicity (% AK, % ATP)",[2]; single 3 h treatment in the presence of APC,absence of excessive cytotoxicity
same,potency in the skin comet assay compared with N-OH-2-AAF,[3]; single 3 h treatment,more potent
same,near maximal level of DNA damage,"[3]; single 3 h treatment, 1 µg/cm^2, keratinocytes and fibroblasts",60–80 % tail DNA
same,DNA damage (% tail DNA) in the presence of APC,"[3]; single 3 h treatment, all three doses, both cell types",further amplified and reached near maximal levels
same,DNA damage (% tail DNA),"[3]; single 3 h treatment, doses of 0.25–4 µg/cm^2, keratinocytes and fibroblasts","robust, dose-responsive increase in DNA damage"
same,micronuclei in the RSMN assay (% MN-BN),"[4]; three treatments over 72 h, at the two highest doses 0.85 and 1.3 µg/cm^2, P < 0.01",significant change in micronuclei
same,MN formation (% MN-BN),"[4]; two treatments over 48 h, up to 1.3 µg/cm^2",did not significantly increase MN formation
same,cytotoxicity by % VCC,"[5]; three treatments over 72 h, highest dose 1.3 µg/cm^2",approached the cytotoxicity threshold for % VCC at the highest dose
"CC(=O)Nc1ccc2c(c1)Cc1ccccc1-2 [2-AAF, 2-acetylaminofluorene]",increase of adduct levels after multiple exposures over 48 h vs 3 h treatment,[1]; multiple exposures over 48 h,> 10 fold
same,2-AAF-derived DNA adducts,"[1]; single 3 h treatment, 50 and 150 µg/cm^2","minimal, but detectable"
same,"DNA adduct level (RAL), up to",[1]; three treatments over 48 h,~ 10 adducts per 10^8 nucleotides
same,DNA adduct levels in the presence of APC,"[1]; three-treatment protocol, 150 µg/cm^2, with APC","additional, but non-significant increase"
same,dose that exceeded the % ATP cytotoxicity threshold,[2]; three treatments over 48 h with APC,75 µg/cm^2
same,% tail DNA vs SC + APC,"[3]; fibroblasts, both experiments, all doses tested",significant increase in the % tail DNA
same,% tail DNA vs SC + APC,"[3]; keratinocytes, at 75 µg/cm^2",only statistically significant in one experiment
same,DNA damage in the RSMN assay (% MN-BN),"[4]; topical, three doses over 72 h, up to 96 µg/cm^2",did not significantly increase DNA damage
same,MN formation (% MN-BN),"[4]; topical, two times over a 48-h period, doses up to 140 µg/cm^2, vs SC",did not result in a significant increase in MN formation
"CC(=O)N(O)c1ccc2c(c1)Cc1ccccc1-2 [N-OH-2-AAF, N-hydroxy-2-acetylaminofluorene]",% tail DNA,"[3]; single 3 h treatment, 4 µg/cm^2, keratinocytes and fibroblasts",significantly increased the % tail DNA
same,DNA damage (% tail DNA) in the presence of APC vs compound alone,"[3]; single 3 h treatment, 1 and 4 µg/cm^2, both cell types",further amplified
same,DNA damage in the RSMN assay (% MN-BN),"[4]; three treatments over 72 h, doses up to 0.8 µg/cm^2",did not cause a significant increase in DNA damage
same,DNA damage in the RSMN assay (% MN-BN),"[4]; two treatments over 48 h, doses up to 0.8 µg/cm^2",did not cause a significant increase in DNA damage
same,DNA damage in the skin comet assay,[6],highly significant dose-dependent increase in DNA damage
same,dose that exceeded the cytotoxicity threshold by % BN,[5]; two or three treatments over 48 h or 72 h,0.8 µg/cm^2
"C[C@@]1(CO)[C@H](O)CC[C@@]2(C)[C@H]1CC[C@H]1C[C@@H]3C[C@@]12CC[C@]3(O)CO [APC, aphidicolin]",DNA damage (% tail DNA) vs SC group alone,"[3]; APC alone, 5 µg/ml in medium 4 h before end of incubation",small non-significant increase in DNA damage

# From paper PMC8081378 (Mutagenesis, 2019)
